In ChEMBL document CHEMBL3877267, “Synthesis, biological evaluation and molecular modeling of 1-oxa-4-thiaspiro- and 1,4-dithiaspiro[4.5]decane derivatives as potent and selective 5-HT1A receptor agonists” (Eur J Med Chem, 2017):
Active and inactive are the calls of the source. The calls are words filed in the database; no cut-off is given here.

What was measured:
[1] = biological target: T1, Alpha-1A adrenergic receptor (Homo sapiens, UniProt P35348); assay: Displacement of [3H]prazosin from recombinant human alpha1a adrenergic receptor expressed in CHO cell membranes after 30 mins by TopCount liquid scintillation counting method
T1 sequence (P35348 whole entry): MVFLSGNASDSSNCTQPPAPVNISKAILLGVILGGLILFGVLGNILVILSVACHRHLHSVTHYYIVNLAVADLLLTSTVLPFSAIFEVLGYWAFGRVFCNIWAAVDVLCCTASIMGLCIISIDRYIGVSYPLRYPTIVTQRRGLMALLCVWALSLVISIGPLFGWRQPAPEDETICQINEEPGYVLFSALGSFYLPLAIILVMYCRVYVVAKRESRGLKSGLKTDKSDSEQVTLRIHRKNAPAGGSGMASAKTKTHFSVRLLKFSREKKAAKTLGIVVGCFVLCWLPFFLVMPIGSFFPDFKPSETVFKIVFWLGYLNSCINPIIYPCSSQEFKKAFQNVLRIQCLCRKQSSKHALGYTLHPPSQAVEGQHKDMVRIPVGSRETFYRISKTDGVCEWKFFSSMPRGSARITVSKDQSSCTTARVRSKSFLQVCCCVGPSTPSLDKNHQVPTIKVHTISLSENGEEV
Outline: (§1)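 Membranes from CHO cells stably expressing each human α1 subtype (70 µg protein), incubated in 50 mM Tris pH 7.4 with 0.1–0.4 nM [3H]prazosin and competitor (1 pM–1 µM) for 30 min at 25 °C. Nonspecific binding defined with 10 µM tamsulosin. Filtration and scintillation counting.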

[2] = biological target: T2, 5-hydroxytryptamine receptor 1A (Homo sapiens, UniProt P08908); assay: Displacement of [3H]8-OH-DPAT from recombinant human 5-HT1A receptor expressed in HeLa cell membranes after 30 mins by TopCount liquid scintillation counting method; assay type: cell-based
T2 sequence (P08908 whole entry): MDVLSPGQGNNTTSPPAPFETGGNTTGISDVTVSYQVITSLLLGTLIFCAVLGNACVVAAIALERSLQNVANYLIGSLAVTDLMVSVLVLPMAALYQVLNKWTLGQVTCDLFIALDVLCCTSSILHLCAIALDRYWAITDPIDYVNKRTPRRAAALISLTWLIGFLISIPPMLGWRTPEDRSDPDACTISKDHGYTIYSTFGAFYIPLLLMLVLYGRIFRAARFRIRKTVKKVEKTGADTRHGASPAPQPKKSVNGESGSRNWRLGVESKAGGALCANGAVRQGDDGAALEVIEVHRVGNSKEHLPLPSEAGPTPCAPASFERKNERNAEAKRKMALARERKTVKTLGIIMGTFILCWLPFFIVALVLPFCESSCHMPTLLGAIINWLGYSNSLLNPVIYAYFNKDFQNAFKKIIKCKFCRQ

[3] = biological target: T3, Alpha-1B adrenergic receptor (Homo sapiens, UniProt P35368); assay: Displacement of [3H]prazosin from recombinant human alpha1b adrenergic receptor expressed in CHO cell membranes after 30 mins by TopCount liquid scintillation counting method
T3 sequence (P35368 whole entry): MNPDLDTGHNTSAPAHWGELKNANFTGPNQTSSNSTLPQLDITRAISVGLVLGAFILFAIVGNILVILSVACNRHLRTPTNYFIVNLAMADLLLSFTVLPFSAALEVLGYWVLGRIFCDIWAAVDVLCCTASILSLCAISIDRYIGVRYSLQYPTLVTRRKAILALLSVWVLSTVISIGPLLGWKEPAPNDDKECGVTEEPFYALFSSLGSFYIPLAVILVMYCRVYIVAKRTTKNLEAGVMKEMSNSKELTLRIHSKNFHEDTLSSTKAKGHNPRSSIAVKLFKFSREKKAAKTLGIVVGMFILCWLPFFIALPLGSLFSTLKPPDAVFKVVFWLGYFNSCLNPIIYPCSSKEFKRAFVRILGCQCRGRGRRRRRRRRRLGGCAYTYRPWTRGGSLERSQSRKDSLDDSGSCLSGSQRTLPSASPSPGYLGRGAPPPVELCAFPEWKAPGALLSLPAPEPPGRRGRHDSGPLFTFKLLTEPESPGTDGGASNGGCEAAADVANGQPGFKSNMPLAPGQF
Outline: as §1, with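 “counting. Ki by Cheng–Prusoff; pKi mean of 2–3 experiments in duplicate.” for “counting.”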

[4] = biological target: T4, Alpha-1D adrenergic receptor (Homo sapiens, UniProt P25100); assay: Displacement of [3H]prazosin from recombinant human alpha1d adrenergic receptor expressed in CHO cell membranes after 30 mins by TopCount liquid scintillation counting method; outline: as §1
T4 sequence (P25100 whole entry): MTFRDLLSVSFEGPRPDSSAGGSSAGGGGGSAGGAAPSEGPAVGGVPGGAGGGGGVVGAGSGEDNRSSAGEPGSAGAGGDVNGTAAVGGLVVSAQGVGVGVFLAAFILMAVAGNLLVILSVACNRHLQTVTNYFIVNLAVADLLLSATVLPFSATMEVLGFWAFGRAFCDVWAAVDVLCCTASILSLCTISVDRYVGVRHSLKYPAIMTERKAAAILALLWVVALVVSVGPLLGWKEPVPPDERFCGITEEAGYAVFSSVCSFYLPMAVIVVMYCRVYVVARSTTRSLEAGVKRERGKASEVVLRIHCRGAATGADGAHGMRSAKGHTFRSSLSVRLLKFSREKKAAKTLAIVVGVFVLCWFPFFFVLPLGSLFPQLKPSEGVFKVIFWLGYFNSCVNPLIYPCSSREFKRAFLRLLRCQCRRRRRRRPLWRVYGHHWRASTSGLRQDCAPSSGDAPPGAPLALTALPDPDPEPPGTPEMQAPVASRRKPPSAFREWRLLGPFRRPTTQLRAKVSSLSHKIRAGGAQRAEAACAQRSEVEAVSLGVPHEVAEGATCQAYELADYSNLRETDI

[5] = biological target: T5, 5-hydroxytryptamine receptor 1A (Homo sapiens) (UniProt P08908); assay: Agonist activity at recombinant human 5-HT1A receptor expressed in HeLa cell membranes assessed as induction of [35S]GTPgammaS binding preincubated for 20 mins followed by [35S]GTPgammaS addition measured after 30 mins by liquid scintillation counting method; assay type: functional
T5 sequence (whole entry): T2 sequence (P08908 whole entry)
Outline: (§2)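 HeLa membranes with recombinant human 5-HT1A (50-70 µg protein) in 20 mM HEPES, 3 mM MgSO4, 120 mM NaCl, pH 7.4. Pre-incubated with 30 µM GDP and drug (0.01 nM–10 µM) for 20 min at 30 °C, then 200 pM [35S]GTPγS added for 30 min at 30 °C. Nonspecific binding defined with 10 µM GTPγS. Filtration and scintillation counting. Emax and pD2 taken from concentration–response fits.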

[6] = Cytotoxicity against human SH-SY5Y cells assessed as reduction in cell viability after 24 hrs by MTT assay; assay type: toxicity, cell-based
Outline: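 SH-SY5Y cells in DMEM with 10% heat-inactivated FBS, 2 mM L-glutamine, penicillin/streptomycin, 37 °C, 5% CO2; seeded 10,000 cells/well and incubated overnight. Compounds added at 0.1-100 μM for 24 h at 37 °C. MTT (0.5% w/v) added for 3 h, cells lysed in DMSO/EtOH 1:1, absorbance at 570 nm. IC50 taken as the concentration giving 50% growth inhibition.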

[7] = Apparent permeability from apical to basolateral side in MDCK2-MDR1 cells at 75 uM after 120 mins by UV-Visible spectrophotometric method; assay type: ADME, cell-based, Canis lupus familiaris, MDCK-II; conditions: dog, MDCK-MDR1
Outline: (§3)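 MDCKII-MDR1 cells seeded at 100,000 cells/cm² on Transwell inserts (0.4 µm pores); monolayers with TEER 800 Ohm cm² used. Equilibrated 30 min at 37 °C in pH 7.4 bicarbonate/glucose transport medium. Receiver sampled after 120 min at 37 °C, 5% CO2, quantified by UV-Vis. Papp calculated from acceptor/initial concentration. Triplicate wells, three experiments.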

[8] = Neuroprotective activity against oligomycin A-induced cell death in human SH-SY5Y cells assessed as increase in cell viability at 0.1 uM after 24 hrs by MTT assay; assay type: functional
Outline: (§4)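 SH-SY5Y cells seeded at 10,000 cells/well and grown 24 h at 37 °C, 5% CO2. Then co-incubated 24 h with compound at 0.1 μM plus one insult: H2O2 195 μM, oligomycin A 30 μM or rotenone 75 μM. Viability read by MTT at 570 nm. Given as percent neuroprotection ± SD from three independent experiments.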

[9] = Apparent permeability from basolateral to apical side in MDCK2-MDR1 cells at 75 uM after 120 mins by UV-Visible spectrophotometric method; assay type: ADME, cell-based, Canis lupus familiaris, MDCK-II; conditions: dog, MDCK-MDR1; outline: as §3
[10] = Neuroprotective activity against H2O2-induced cell death in human SH-SY5Y cells assessed as increase in cell viability at 0.1 uM after 24 hrs by MTT assay; assay type: functional; outline: as §4
[11] = Neuroprotective activity against H2O2-induced cell death in human SH-SY5Y cells assessed as increase in cell viability at 1 uM after 24 hrs by MTT assay; assay type: functional
Outline: (§5)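 SH-SY5Y cells seeded at 10,000 cells/well and grown 24 h at 37 °C, 5% CO2. Then co-incubated 24 h with compound at 1 μM plus one insult: H2O2 195 μM, oligomycin A 30 μM or rotenone 75 μM. Viability read by MTT at 570 nm. Given as percent neuroprotection ± SD from three independent experiments.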

[12] = Efflux ratio of apparent permeability from basolateral to apical over apical to basolateral side in MDCK2-MDR1 cells at 75 uM after 120 mins by UV-Visible spectrophotometric method; assay type: ADME, cell-based, Canis lupus familiaris; conditions: dog, MDCK-MDR1
[13] = Neuroprotective activity against rotenone-induced cell death in human SH-SY5Y cells assessed as increase in cell viability at 0.1 uM after 24 hrs by MTT assay; assay type: functional; outline: as §4
[14] = biological target: T5, 5-hydroxytryptamine receptor 1A (Homo sapiens); assay: Agonist activity at recombinant human 5-HT1A receptor expressed in HeLa cell membranes assessed as induction of [35S]GTPgammaS binding up to 10 uM preincubated for 20 mins followed by [35S]GTPgammaS addition measured after 30 mins by liquid scintillation counting method relative to serotonin; assay type: functional; outline: as §2
[15] = tested on: Mus musculus; assay: Analgesic activity in Swiss CD1 mouse assessed reduction in formalin-induced inflammatory pain by measuring reduction in time spent in licking or biting formalin injected hind paw at 10 mg/kg, ip pretreated for 15 mins followed by formalin injection measured every 5 mins for 10 to 60 mins; assay type: functional, organism-based
Outline: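 Male Swiss […] mice, 25-30 g. Dosed i.p. in saline with 10% DMSO (5 ml/kg) 15 min before 5% formalin (10 µl) into the right hind paw. […] 8-10 mice per group; mean ± SEM; two-way repeated-measures ANOVA with Bonferroni post hoc test; scored blind.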

[16] = Neuroprotective activity against rotenone-induced cell death in human SH-SY5Y cells assessed as increase in cell viability at 1 uM after 24 hrs by MTT assay; assay type: functional; outline: as §5
[17] = Neuroprotective activity against oligomycin A-induced cell death in human SH-SY5Y cells assessed as increase in cell viability at 1 uM after 24 hrs by MTT assay; assay type: functional; outline: as §5

Row | SMILES | Ki [1] [nM] | Ki [2] [nM] | Ki [3] [nM] | Ki [4] [nM] | pD2 [5] | also measured
1 | COc1ccccc1N1CCN(CCN2C(=O)CC3(CCCC3)CC2=O)CC1 |  |  |  |  | 9.27 | 
2 | C=C(C)[C@H]1Cc2c(ccc3c2O[C@@H]2COc4cc(OC)c(OC)cc4[C@@H]2C3=O)O1 [ROTENONE] |  |  |  |  |  | IC50 at 24 h [6]: 74100 nM
3 | COc1cccc(OC)c1OCCNCC1COC2(CCCCC2)O1 (stereo not given) | > 1000 |  | > 1000 | 1780 |  | 
4 | COc1ccccc1OCCNCC1CSC2(CCCCC2)S1 (stereo not given) | 186 | 0.933 | 195 | 34.7 | 9.58 | Papp A→B at 2 h, 75 µM [7]: 11.1 ×10⁻⁶ cm/s; Activity [8]: 81%; Papp B→A at 2 h, 75 µM [9]: 10.9 ×10⁻⁶ cm/s; Activity [10]: 83%; Activity [11]: 66%; efflux ratio at 2 h, 75 µM [12]: 0.98; IC50 at 24 h [6]: 51000 nM; Activity [13]: 62%; Emax [14]: 74%; Activity [15]: Active; Activity [16]: 66%; Activity [17]: 86%
5 | COc1ccccc1N1CCN(CC2CSC3(CCCCC3)O2)CC1 (stereo not given) | 57.5 | 5.01 | 191 | 38.9 |  | 
6 | COc1ccccc1N1CCN(CC2CSC3(CCCCC3)S2)CC1 (stereo not given) | 200 | 3.02 | 407 | 100 | 8.61 | Emax [14]: 37%
7 | CC[C@H]1/C=C/C=C/C[C@@H](C)[C@H](O)[C@@](C)(O)C(=O)[C@@H](C)[C@H](O)[C@@H](C)C(=O)[C@@H](C)[C@H](O)[C@@H](C)/C=C/C(=O)O[C@@H]2[C@H](C)[C@H](CC1)O[C@]1(CC[C@H](C)[C@H](C[C@@H](C)O)O1)[C@H]2C [OLIGOMYCIN] |  |  |  |  |  | IC50 at 24 h [6]: 29000 nM
8 | OO [HYDROGEN PEROXIDE] |  |  |  |  |  | IC50 at 24 h [6]: 195000 nM
9 | COc1ccccc1N1CCN(CC2COC3(CCCCC3)O2)CC1 (stereo not given) |  |  |  |  | 8.61 | 

The next lines start with results.

Row | Ki [1] [nM] | Ki [2] [nM] | Ki [3] [nM] | Ki [4] [nM] | pD2 [5] | SMILES | also measured
10 | 269 | 2.24 | 219 | 32.4 |  | COc1ccccc1OCCNCC1CSC2(CCCCC2)O1 (stereo not given) | 
11 | > 1000 |  | 977 | 550 |  | c1ccc(OCCNCC2COC3(CCCCC3)O2)cc1 (stereo not given) | 
12 | > 1000 | 22.9 | 437 | 214 |  | c1ccc(OCCNCC2CSC3(CCCCC3)O2)cc1 (stereo not given) | 
13 | > 1000 | 1.55 | 550 | 123 | 8.27 | c1ccc(OCCNCC2CSC3(CCCCC3)S2)cc1 (stereo not given) | Emax [14]: 85%
14 | 229 |  | 389 | 95.5 |  | COc1ccccc1OCCNCC1COC2(CCCCC2)O1 (stereo not given) | 
